What all share (format): functional
The test system of test [1] is Bacillus thuringiensis. Kind of test: Antibacterial activity against Bacillus thuringiensis ATCC 6051 at 1 mg/ml after 24 hrs by agar-diffusion method. To be noted: ATCC 6051, 24 h, read-out: IZ. The method in brief:
(§1)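 Agar disk diffusion on nutrient agar seeded with about 10⁶ CFU/mL of the test bacterium. Filter-paper disks were impregnated with compound in DMF at 1 mg/mL, two disks per plate, in triplicate. DMF alone served as control. Plates were incubated at 37 °C for 24 h, and the mean inhibition-zone diameter was recorded in mm.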

For test [2], the system named is Bacillus subtilis. Description: Antibacterial activity against Bacillus subtilis ATCC 6633 after 24 hrs by serial dilution method. To be noted: ATCC 6633, 24 h. The method in brief:
(§2)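 Broth microdilution in Mueller–Hinton broth, run only for compounds giving zones >14 mm in the disk test. DMF stocks were diluted twofold from 500 to 3.125, and about 10⁶ CFU/mL bacteria were added per well. Sealed plates were kept at 37 °C for 24 h in a humid chamber. MIC was taken as the lowest concentration without visible turbidity.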

Test [3] deals with Bacillus thuringiensis. Kind of test: Antibacterial activity against Bacillus thuringiensis ATCC 6051 after 24 hrs by serial dilution method. To be noted: ATCC 6051, 24 h. The method in brief:
as §2

Test [4] has as its system Escherichia coli. Description: Antibacterial activity against Escherichia coli ATCC 14169 at 1 mg/ml after 24 hrs by agar-diffusion method. To be noted: ATCC 14169, 24 h, read-out: IZ. The method in brief:
as §1
(In general: Agar diffusion results depend on both activity and mobility in agar.)

Test [5] deals with Botrytis fabae. Description: Antifungal activity against Botrytis fabae ATCC 14862 at 1 mg/ml after 48 hrs by agar-diffusion method. The following applies: ATCC 14862, 48 h, read-out: IZ. The method in brief:
(§3)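 Fungi were seeded at 10⁴ CFU/mL onto nutrient agar plates. Filter-paper disks carried compound dissolved in DMF at 1 mg/mL, two disks per plate, in triplicate, with a DMF-only control. After 48 h incubation at 37 °C, the average diameter of the growth-inhibition zone was read in mm.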

In test [6] the test system is Botrytis fabae. Description: Antifungal activity against Botrytis fabae ATCC 14862 after 48 hrs by serial dilution method. The following applies: ATCC 14862, 48 h. The method in brief:
(§4)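 MICs were measured by microdilution in Sabouraud liquid medium, for compounds with disk zones >14 mm. DMF stocks were serially diluted twofold across 500–3.125. Sealed plates were incubated at 37 °C for 48 h in a humid chamber. The lowest concentration with no visible turbidity was recorded as the MIC.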

Test [7] deals with Pseudomonas aeruginosa. Description: Antibacterial activity against Pseudomonas aeruginosa ATCC 27853 after 24 hrs by serial dilution method. To be noted: ATCC 27853, 24 h. The method in brief:
as §2

Test [8] concerns Pseudomonas aeruginosa. Description: Antibacterial activity against Pseudomonas aeruginosa ATCC 27853 at 1 mg/ml after 24 hrs by agar-diffusion method. The following applies: ATCC 27853, 24 h, read-out: IZ. The method in brief:
as §1

Test [9] has as its system Bacillus subtilis. Kind of test: Antibacterial activity against Bacillus subtilis ATCC 6633 after 24 hrs by serial dilution method relative to chloramphenicol.
Test [10] has as its system Bacillus subtilis. Kind of test: Antibacterial activity against Bacillus subtilis ATCC 6633 after 24 hrs by serial dilution method relative to cephalothin.
The subject of test [11] is Fusarium oxysporum. Kind of test: Antifungal activity against Fusarium oxysporum ATCC 16417 at 1 mg/ml after 48 hrs by agar-diffusion method. To be noted: ATCC 16417, 48 h, read-out: IZ. The method in brief:
as §3

For test [12], the system named is Escherichia coli. Kind of test: Antibacterial activity against Escherichia coli ATCC 14169 after 24 hrs by serial dilution method. The following applies: ATCC 14169, 24 h. The method in brief:
as §2

For test [13], the system named is Bacillus subtilis. Description: Antibacterial activity against Bacillus subtilis ATCC 6633 at 1 mg/ml after 24 hrs by agar-diffusion method. To be noted: ATCC 6633, 24 h, read-out: IZ. The method in brief:
as §1

Test [14] deals with Fusarium oxysporum. Kind of test: Antifungal activity against Fusarium oxysporum ATCC 16417 after 48 hrs by serial dilution method. To be noted: ATCC 16417, 48 h. The method in brief: as §4

Structures are written as SMILES. In brackets after ≈: the same amount, converted by molar mass.

Turning to `Cc1nn(-c2ccccc2)c2c1/C(=N/c1cnccn1)CO2`, the zone of inhibition at 1000 µg/mL in test [1] amounted to 15 mm; in [4], 20 mm; in [5] it was 16 mm; in test [8], 16 mm; in [11], 31 mm; in test [13], 32 mm. In addition, the minimal inhibitory concentration (MIC) (commonly the lowest concentration that inhibits growth of the organism) in [2] is 12.5 mg/L (≈ 42.9 µM); in test [3] it was 100 mg/L (≈ 343 µM); in test [6] it was 100 mg/L (≈ 343 µM); in test [7] it was 100 mg/L (≈ 343 µM); in test [12] it was 50 mg/L (≈ 172 µM); in [14] it was 12.5 mg/L (≈ 42.9 µM). For the same molecule, the Activity in [9] was found to be 25%; in test [10], 50%.

Take `Cc1[nH]n(-c2ccccc2)c(=O)c1-c1cc2c(=O)oc3ccccc3c2o1`: the zone of inhibition at 1000 µg/mL came out at 15 mm in test [1]; 15 mm in [4]; 37 mm in [5]; 38 mm in test [8]; 37 mm in test [11]; 33 mm in test [13]. Also, the MIC in [2] was determined as 12.5 mg/L (≈ 34.9 µM); in test [3], 100 mg/L (≈ 279 µM); in [6] it was 6.25 mg/L (≈ 17.4 µM); in [7] it was 6.25 mg/L (≈ 17.4 µM); in [12] it was 6.25 mg/L (≈ 17.4 µM); in test [14], 6.25 mg/L (≈ 17.4 µM). Moreover, the Activity in [9] was found to be 25%; in test [10], 50%.

The record behind these values is ChEMBL document CHEMBL1781920, “Synthesis and antimicrobial activity of some new 4-hetarylpyrazole and furo[2,3-c]pyrazole derivatives” (2011).
